These results are taken from PMC9424334 (Biomolecules & Therapeutics, 2022).

Holding throughout (assay type): cell-based, human
Assay [1] relates to acetylation of histone H3, H4 and tubulin in MM.1S cells. In words: Immunoblotting of acetylated proteins. The conditions noted are these: 30-1000 nM, 6 h. The essentials: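 Histones were extracted afterwards, and acetylation of histone H3, H4 and tubulin was assessed by immunoblotting with chemiluminescence detection.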
On the technique in general: Immunoblotting shows a protein as a band on a membrane.

In assay [2] the test system is DACT family in MM.1S cells. Description: Immunoblotting of DACT family expression. The conditions noted are these: 24 h. The method in brief:
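Total lysates were prepared in RIPA buffer with protease/phosphatase inhibitors and immunoblotted for DACT1, DACT2 and DACT3, normalised to GAPDH with chemiluminescence detection. Data are mean ± SEM.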

The subject of assay [3] is cyclin D1 and CDK4 in MM.1S and RPMI8226 cells. In words: Immunoblotting for CDK4 and cyclin D1. The conditions noted are these: MM.1S cells, higher concentration ranges, 24 h. The method in brief:
(§1)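 Total lysates were made in RIPA buffer with protease/phosphatase inhibitors, quantified by BCA and immunoblotted, with chemiluminescence detection and GAPDH normalisation. Data are mean ± SEM; one-way ANOVA vs control.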

Assay [4] relates to cleaved caspase-3 in MM.1S and RPMI8226 cells. In words: Immunoblotting for cleaved caspase-3. Conditions: 1000 nM. The essentials:
as §1

Structures are written as SMILES.

`O=C(CCCCCCC(=O)Nc1ccccc1)NO` [SAHA, Suberoylanilide hydroxamic acid]: in assay [1], the “acetylation intensity of histone H3 and H4” value is “increased”; the acetylation of tubulin result was “increased”. Besides, the “protein expression of DACT3” value in assay [2] (3000 nM) is given as “significantly enhanced”. Also, in assay [2], the “protein expression of DACT1 and DACT2” value is on record as “not altered”. Further, the “expression level of CDK4 and Cyclin D1” value in assay [3] is listed as “reduced”. In addition, the “cleaved caspase-3” value in assay [4] is on record as “only marginally increased”.
